# Laboratory results taken from PMC12823633 (Cancer Chemotherapy and Pharmacology, 2026).
# What was measured:
# [1] = Adverse events, DDI evaluation period; assay type: in vivo, human (patients with solid tumors)
# [2] = target: T1, CYP2C8 (Homo sapiens, UniProt P10632); assay: Clinical DDI: pioglitazone plasma PK with and without TAS-115; conditions: oral, 15 mg
# T1 sequence (P10632 1-490): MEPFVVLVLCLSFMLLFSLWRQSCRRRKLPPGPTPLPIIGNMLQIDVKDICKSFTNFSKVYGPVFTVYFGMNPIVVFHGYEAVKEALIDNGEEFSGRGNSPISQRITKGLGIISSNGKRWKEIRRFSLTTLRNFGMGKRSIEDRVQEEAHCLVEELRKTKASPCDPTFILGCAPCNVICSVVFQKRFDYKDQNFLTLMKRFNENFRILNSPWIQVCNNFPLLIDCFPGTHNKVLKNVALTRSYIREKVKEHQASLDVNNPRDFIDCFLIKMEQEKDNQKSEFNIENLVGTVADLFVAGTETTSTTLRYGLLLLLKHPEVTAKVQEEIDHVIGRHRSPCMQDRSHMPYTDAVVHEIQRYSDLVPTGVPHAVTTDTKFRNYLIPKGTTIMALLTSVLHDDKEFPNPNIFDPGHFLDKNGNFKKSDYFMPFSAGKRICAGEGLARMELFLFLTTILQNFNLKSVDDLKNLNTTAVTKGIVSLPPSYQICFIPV
# [3] = tested on: solid tumors; assay: Anti-tumor efficacy, continuous administration period; assay type: in vivo, human (patients with solid tumors)
# In short: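 Open-label single-arm multicenter study in Japan. Test compound 250 mg given orally, fasted, on 5 consecutive days from Day 1 of repeated 21-day cycles (2 days off), until discontinuation. Investigator-assessed per RECIST 1.1. ORR is the % with best response CR/PR; DCR is the % with CR/PR/SD. OS in osteosarcoma runs from enrollment to death from any cause, censored at the last recorded follow-up or observation.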
# [4] = tested on: CYP2C19; conditions: read-out: IC50, reversible inhibition; ref unpublished inhouse data; cited from earlier work
# [5] = TAS-115 trough plasma concentrations; assay type: in vivo, human (patients with solid tumors)
# [6] = tested on: CYP2C8; conditions: read-out: IC50, reversible inhibition; ref unpublished inhouse data; cited from earlier work
# [7] = tested on: CYP2C9; conditions: read-out: IC50, reversible inhibition; ref unpublished inhouse data; cited from earlier work
# [8] = Adverse events, continuous administration period; assay type: in vivo, human (patients with solid tumors)
# [9] = tested on: CYP2B6; conditions: read-out: IC50, reversible inhibition; ref unpublished inhouse data; cited from earlier work
# [10] = tested on: CYP3A; conditions: time-dependent inhibition; ref unpublished inhouse data; cited from earlier work
# [11] = After Administration of TAS-115, DDI period (N=18)
# [12] = Before Administration of TAS-115 (N=18)
# [13] = Entire DDI Evaluation Period (N=18)
# [14] = All patients (N=16), efficacy-evaluable
# [15] = Continuous Administration Period (N=18)
# [16] = continuous administration period
smiles,measurement,setting,value
"CCc1ccc(CCOc2ccc(CC3SC(=O)NC3=O)cc2)nc1 (stereo not drawn) [Pioglitazone, pioglitazone, reference compound]",Any >=Grade 3 TRAEs Related to Pioglitazone,[1]; [11],0 (0.0) N (%)
same,Any TRAEs Related to Pioglitazone,[1]; [11],0 (0.0) N (%)
same,Any >=Grade 3 TRAEs Related to Pioglitazone,[1]; [12],0 (0.0) N (%)
same,Any TRAEs Related to Pioglitazone,[1]; [12],1 (5.6) N (%)
same,TRAE (Grade 1 diarrhoea) related to pioglitazone,"[1]; DDI evaluation period, pioglitazone administered before TAS-115",one patient
same,Any >=Grade 3 TRAEs Related to Pioglitazone,[1]; [13],0 (0.0) N (%)
same,Any TRAEs Related to Pioglitazone,[1]; [13],1 (5.6) N (%)
same,AUC(0-inf),[2],7710 ng·h/mL
same,AUC(0-t),[2],6340 ng·h/mL
same,Cmax,[2],635 ng/mL
"CNC(=O)c1cc2c(Oc3ccc(NC(=S)NC(=O)Cc4ccccc4)cc3F)ccnc2cc1OC [TAS-115, pamufetinib]",CR,[3]; [14],0 (0.0) N (%)
same,Disease control rate (CR+PR+SD),[3]; [14],6 (37.5) N (%)
same,PD,[3]; [14],10 (62.5) N (%)
same,PR,[3]; [14],1 (6.3) N (%)
same,"Progression-free survival, Censored",[3]; [14],2 (12.5) N (%)
same,"Progression-free survival, Event",[3]; [14],14 (87.5) N (%)
same,"Progression-free survival, Median",[3]; [14],2.1 month
same,Response rate (CR+PR),[3]; [14],1 (6.3) N (%)
same,CR,[3]; Osteosarcoma (N=4),0 (0.0) N (%)
same,Disease control rate (CR+PR+SD),[3]; Osteosarcoma (N=4),2 (50.0) N (%)
same,"Overall survival, Censored",[3]; Osteosarcoma (N=4),1 (25.0) N (%)
same,"Overall survival, Event",[3]; Osteosarcoma (N=4),3 (75.0) N (%)
same,"Overall survival, Median",[3]; Osteosarcoma (N=4),13.8 month
same,PD,[3]; Osteosarcoma (N=4),2 (50.0) N (%)
same,PR,[3]; Osteosarcoma (N=4),1 (25.0) N (%)
same,"Progression-free survival, Censored",[3]; Osteosarcoma (N=4),0 (0.0) N (%)
same,"Progression-free survival, Event",[3]; Osteosarcoma (N=4),4 (100.0) N (%)
same,"Progression-free survival, Median",[3]; Osteosarcoma (N=4),7.0 month
same,Response rate (CR+PR),[3]; Osteosarcoma (N=4),1 (25.0) N (%)
same,DCR,"[3]; patients with solid tumors, 16 evaluable",37.5%
same,IC50,[4],4.23 µM
same,"trough plasma concentration, arithmetic mean (standard deviation)","[5]; Day 4, 250 mg once daily oral",834.5 (318.68) ng/mL
same,"trough plasma concentration, arithmetic mean (standard deviation)","[5]; Day 5, 250 mg once daily oral",881.6 (378.03) ng/mL
same,concentration at 24 h,"[5]; human, plasma, po, 250 mg",576 ng/mL
same,IC50,[6],0.563 µM
same,Any >=Grade 3 TEAEs,[1]; [11],2 (11.1) N (%)
same,Any >=Grade 3 TRAEs,[1]; [11],1 (5.6) N (%)
same,Any >=Grade 3 TRAEs Related to TAS-115,[1]; [11],1 (5.6) N (%)
same,Any SAEs,[1]; [11],0 (0.0) N (%)
same,Any TEAEs,[1]; [11],15 (83.3) N (%)
same,Any TEAEs Leading to Death,[1]; [11],0 (0.0) N (%)
same,Any TEAEs Leading to Discontinuation of Study Medication,[1]; [11],0 (0.0) N (%)
same,Any TEAEs Leading to Dose Interruption of TAS-115,[1]; [11],0 (0.0) N (%)
same,Any TEAEs Leading to Dose Reduction of TAS-115,[1]; [11],0 (0.0) N (%)
same,Any TRAEs,[1]; [11],15 (83.3) N (%)
same,Any TRAEs Leading to Death,[1]; [11],0 (0.0) N (%)
same,Any TRAEs Leading to Discontinuation of Study Medication,[1]; [11],0 (0.0) N (%)
same,Any TRAEs Related to TAS-115,[1]; [11],14 (77.8) N (%)
same,Any TRAEs Related to TAS-115 Leading to Dose Interruption of TAS-115,[1]; [11],0 (0.0) N (%)
same,Any TRAEs Related to TAS-115 Leading to Dose Reduction of TAS-115,[1]; [11],0 (0.0) N (%)
same,Any Treatment-Related SAEs,[1]; [11],0 (0.0) N (%)
same,Grade 3 or higher TRAE (anaemia) attributed to TAS-115,[1]; DDI evaluation period,one patient
same,patients reporting TEAEs,[1]; DDI evaluation period,83.3%
same,patients with TRAEs,[1]; DDI evaluation period,83.3%
same,patients with TRAEs related to TAS-115,[1]; DDI evaluation period,14 patients
same,patients with TEAEs of ≥ Grade 3,"[1]; DDI evaluation period, anemia and lipase increased",11.1%
same,Any >=Grade 3 TEAEs,[1]; [13],2 (11.1) N (%)
same,Any >=Grade 3 TRAEs,[1]; [13],1 (5.6) N (%)
same,Any >=Grade 3 TRAEs Related to TAS-115,[1]; [13],1 (5.6) N (%)
same,Any SAEs,[1]; [13],0 (0.0) N (%)
same,Any TEAEs,[1]; [13],15 (83.3) N (%)
same,Any TEAEs Leading to Death,[1]; [13],0 (0.0) N (%)
same,Any TEAEs Leading to Discontinuation of Study Medication,[1]; [13],0 (0.0) N (%)
same,Any TEAEs Leading to Dose Interruption of TAS-115,[1]; [13],0 (0.0) N (%)
same,Any TEAEs Leading to Dose Reduction of TAS-115,[1]; [13],0 (0.0) N (%)
same,Any TRAEs,[1]; [13],15 (83.3) N (%)
same,Any TRAEs Leading to Death,[1]; [13],0 (0.0) N (%)
same,Any TRAEs Leading to Discontinuation of Study Medication,[1]; [13],0 (0.0) N (%)
same,Any TRAEs Related to TAS-115,[1]; [13],14 (77.8) N (%)
same,Any TRAEs Related to TAS-115 Leading to Dose Interruption of TAS-115,[1]; [13],0 (0.0) N (%)
same,Any TRAEs Related to TAS-115 Leading to Dose Reduction of TAS-115,[1]; [13],0 (0.0) N (%)
same,Any Treatment-Related SAEs,[1]; [13],0 (0.0) N (%)
same,IC50,[7],2.03 µM
same,Any >=Grade 3 TEAEs,[8]; [15],8 (44.4) N (%)
same,Any >=Grade 3 TRAEs Related to TAS-115,[8]; [15],6 (33.3) N (%)
same,Any SAEs,[8]; [15],5 (27.8) N (%)
same,Any TEAEs,[8]; [15],18 (100.0) N (%)
same,Any TEAEs Leading to Death,[8]; [15],0 (0.0) N (%)
same,Any TEAEs Leading to Discontinuation of Study Medication,[8]; [15],1 (5.6) N (%)
same,Any TEAEs Leading to Dose Interruption of TAS-115,[8]; [15],10 (55.6) N (%)
same,Any TEAEs Leading to Dose Reduction of TAS-115,[8]; [15],1 (5.6) N (%)
same,Any TRAEs Leading to Death,[8]; [15],0 (0.0) N (%)
same,Any TRAEs Leading to Discontinuation of Study Medication,[8]; [15],1 (5.6) N (%)
same,Any TRAEs Related to TAS-115,[8]; [15],17 (94.4) N (%)
same,Any TRAEs Related to TAS-115 Leading to Dose Interruption of TAS-115,[8]; [15],9 (50.0) N (%)
same,Any TRAEs Related to TAS-115 Leading to Dose Reduction of TAS-115,[8]; [15],1 (5.6) N (%)
same,Any Treatment-Related SAEs,[8]; [15],2 (11.1) N (%)
same,Grade 3 rash maculo-papular leading to discontinuation of TAS-115,[8]; [16],One patient
same,TEAE blood creatine phosphokinase (CK) increased,[8]; [16],27.8%
same,TRAE of ≥ Grade 3 related to TAS-115: anaemia,[8]; [16],11.1%
same,TRAE related to TAS-115: alanine aminotransferase increased,[8]; [16],33.3%
same,TRAE related to TAS-115: anemia,[8]; [16],27.8%
same,TRAE related to TAS-115: aspartate aminotransferase increased,[8]; [16],55.6%
same,TRAE related to TAS-115: blood CK increased,[8]; [16],27.8%
same,TRAE related to TAS-115: platelet count decreased,[8]; [16],22.2%
same,TRAE related to TAS-115: rash,[8]; [16],22.2%
same,criteria for severe drug-induced liver injury (Hy’s law),[8]; [16],No criteria for severe drug-induced liver injury (Hy’s law) were met
same,patients reporting TEAEs,[8]; [16],100%
same,patients requiring dose interruption by AEs,[8]; [16],55.6%
same,patients requiring dose reduction due to AEs related to TAS-115,[8]; [16],5.6%
same,patients with SAEs,[8]; [16],27.8%
same,patients with TEAEs of ≥ Grade 3,[8]; [16],44.4%
same,patients with TRAEs of ≥ Grade 3 related to TAS-115,[8]; [16],33.3%
same,patients with TRAEs related to TAS-115,[8]; [16],94.4%
same,deaths,[8]; continuous administration period or within 30 days following discontinuation,No deaths occurred
same,IC50,[9],6.03 µM
same,concentration of the inhibitor required to achieve 50% of the maximum inactivation rate,[10],28.5 µmol/L
same,maximum inactivation rate constant,[10],0.0650 min⁻¹
